≈ marks a conversion by molar mass, not a printed value. Values belong to the molecule of their own block, whether it stands above or below them. Calls of active or inactive are those of the source. The calls are words filed in the database; no cut-off is given here.
Assays:
Pseudomonas aeruginosa = experiment: Antimicrobial activity against Pseudomonas aeruginosa ATCC 27853 after overnight incubation; type: functional
How it was run: (§1)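 MIC read after overnight incubation of fatty acid with each organism at 37 °C. Endpoint was the highest dilution preventing growth, compared with an uninoculated chemical-control well. Data come from at least three separate experiments in duplicate.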

[1] = target: T1, DNA topoisomerase 1 (Homo sapiens) (UniProt P11387); experiment: Inhibition of human DNA topoisomerase 1 assessed as inhibition of uncoiling of supercoiled Tetrahymena pHOT1 DNA at […] after 30 mins by agarose gel electrophoresis
T1 sequence (whole entry): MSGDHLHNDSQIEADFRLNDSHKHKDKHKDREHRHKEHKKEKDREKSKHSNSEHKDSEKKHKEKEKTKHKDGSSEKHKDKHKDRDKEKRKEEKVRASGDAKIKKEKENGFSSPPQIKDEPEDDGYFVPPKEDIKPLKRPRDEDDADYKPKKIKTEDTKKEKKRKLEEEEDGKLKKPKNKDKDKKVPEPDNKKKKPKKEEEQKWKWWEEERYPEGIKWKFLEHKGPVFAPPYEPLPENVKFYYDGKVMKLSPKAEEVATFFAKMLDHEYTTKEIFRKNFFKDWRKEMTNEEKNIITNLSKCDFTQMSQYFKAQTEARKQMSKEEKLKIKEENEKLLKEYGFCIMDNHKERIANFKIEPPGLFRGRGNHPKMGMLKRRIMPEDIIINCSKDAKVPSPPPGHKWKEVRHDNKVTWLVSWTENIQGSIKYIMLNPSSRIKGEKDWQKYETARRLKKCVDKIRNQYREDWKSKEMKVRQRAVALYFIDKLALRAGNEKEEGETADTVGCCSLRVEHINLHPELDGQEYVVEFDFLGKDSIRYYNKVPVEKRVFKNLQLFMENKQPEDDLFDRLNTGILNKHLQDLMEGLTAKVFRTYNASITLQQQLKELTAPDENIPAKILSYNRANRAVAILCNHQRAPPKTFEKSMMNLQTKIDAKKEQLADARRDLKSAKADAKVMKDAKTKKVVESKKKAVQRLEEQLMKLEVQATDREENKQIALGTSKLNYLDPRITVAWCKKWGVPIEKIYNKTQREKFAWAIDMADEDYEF

Enterococcus faecalis = experiment: Antimicrobial activity against Streptococcus faecalis ATCC 29212 after overnight incubation; type: functional; how it was run: as §1
Staphylococcus aureus = experiment: Antimicrobial activity against Staphylococcus aureus ATCC 25923 after overnight incubation; type: functional; how it was run: as §1
Escherichia coli = experiment: Antimicrobial activity against Escherichia coli ATCC 25922 after overnight incubation; type: functional; how it was run: as §1
DNA topoisomerase 1 [2] = target: T2, DNA topoisomerase 1 (Homo sapiens, UniProt P11387); experiment: Inhibition of DNA topoisomerase 1
T2 sequence (P11387 whole entry): T1 sequence (whole entry)

[3] = target: T1, DNA topoisomerase 1 (Homo sapiens); experiment: Inhibition of human DNA topoisomerase 1 assessed as inhibition of uncoiling of supercoiled Tetrahymena pHOT1 DNA at > 1000 uM after 30 mins by agarose gel electrophoresis
How it was run: (§2)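 Human placental topoisomerase I (1 unit relaxes 0.5 µg DNA in 15 min at 37 °C) was used with 0.25 µg supercoiled pHOT1 plasmid. Fatty acids in DMSO were tested at final 1000, 800, 500, 100 and 10 µM for 30 min at 37 °C. Reactions were stopped with SDS, then proteinase K (final 0.05 mg/mL, 30 min, 37 °C). Products were run on 1% agarose, stained with ethidium bromide, and bands imaged and quantitated.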

[4] = target: T1, DNA topoisomerase 1 (Homo sapiens); experiment: Inhibition of human DNA topoisomerase 1 assessed as inhibition of uncoiling of supercoiled Tetrahymena pHOT1 DNA at 800 uM after 30 mins by agarose gel electrophoresis; how it was run: as §2
DNA topoisomerase 1 [5] = target: T2, DNA topoisomerase 1; experiment: Inhibition of human DNA topoisomerase 1

IC50 (DNA topoisomerase 1 [2]): > 1000 µM
Structure (SMILES): CCCCCCCC/C=C/CCCCCCCC(=O)O [ELAIDIC ACID]

IC50 (DNA topoisomerase 1 [2]): 31 µM
Structure (SMILES): CCCCCCCC/C=C\CCCCCCCC(=O)O [OLEIC ACID]

More lines, now with the values behind:

Structure (SMILES): CCCCCCCCCCCCCCCC(=O)O [PALMITIC ACID]
MIC (Pseudomonas aeruginosa): > 400 µM
inhibition [1]: inactive
MIC (Enterococcus faecalis): > 400 µM
MIC (Staphylococcus aureus): > 400 µM
MIC (Escherichia coli): > 400 µM

Structure (SMILES): CCCCCCC#CCCC#CCCCC(=O)O
inhibition [3]: inactive

Structure (SMILES): CCCCCC/C=C\CC/C=C\CCCC(=O)O
inhibition [4]: Active
Activity (Pseudomonas aeruginosa): inactive
MIC (Enterococcus faecalis): 200 µM (≈ 50.5 µg/mL)
MIC (Staphylococcus aureus): 80 µM (≈ 20.2 µg/mL)
Activity (Escherichia coli): inactive

Structure (SMILES): CCCCCCCCCCCCCCCCC/C=C\CC/C=C\CCCC(=O)O
IC50 (DNA topoisomerase 1 [5]): 0.9 µM

Structure (SMILES): CC(C)CCC/C=C\CC/C=C\CCCC(=O)O
MIC (Enterococcus faecalis): 160 µM (≈ 40.4 µg/mL)
MIC (Staphylococcus aureus): 240 µM (≈ 60.6 µg/mL)
